Beta apoptosis: inhibitors of cytokine-induced beta cell apoptosis, primary screen, luminescence; protection from apoptosis, % (concentration not given with the values); INS-1E cytokine-induced death, ATP luminescence, 48 h; percent of positive-control rescue, neutral wells zero; 300,000 tested, 0.8% active; AID 435005, 2010;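 active means Every replicate reaches about 75%, or at least half do and their mean reaches it too, limit read from the data; inconclusive means At least half of replicates reach the limit but their mean does not; inactive means Under half of replicates reach the limit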;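 further: higher means more ATP so stronger rescue from cytokine killing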
HIF act: HIF pathway transcriptional activators, primary screen, cell-based, U2OS HRE-luciferase, luminescence. U2OS HRE-luciferase reporter; normalized: DMSO 0%, desferrioxamine 100%. AID 1910, 2009. 300,000 tested, 0.32% active. activation, % at 7.5 µM (by protocol);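 active means mean activation of at least 10% of the iron chelator positive control signal, with at least half of replicates also reaching 10%; inconclusive means mean and replicate majority disagree about reaching 10%; inactive means mean and most replicates under 10%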
T cruzi repl: inhibitors of intracellular T. cruzi growth, primary screen, luminescence, NIH3T3 host cells | T. cruzi beta-gal in NIH3T3, 90 h | inhibition, % (concentration not given with the values) | 300,000 tested, 1.4% active | AID 1885, 2009;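 active means mean inhibition across valid replicates above about 55%, limit read from the data; inconclusive means mean below that limit but half or more replicates reach it; inactive means mean below it, under half of replicates reach it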;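 further: signal also drops with host cell toxicity which is not excluded here; higher percent means less beta-gal luminescence so fewer parasites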
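Material: NIH/3T3 host cells with β-galactosidase reporter T. cruzi; Input: 5,000 host fibroblasts per well; Medium: DMEM, 2% fetal bovine serum; Compound: 50 nL DMSO compound solution per well; Schedule: 3 h host attachment, then at least 90 h co-culture; Detection: luminescent β-galactosidase signal after 60 min lysis.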
KLF5 inhibitor: KLF5 expression inhibitors, primary screen, DLD-1 cells, luminescence; inhibition, % at 5 µM; 290,000 tested, 0.23% active; AID 1700, 2009; DLD-1 KLF5 promoter-luciferase reporter;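 active means inhibition above a per-plate limit of that plate's mean compound inhibition plus 3 SD, cut at about 60% in these data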;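 further: higher means less KLF5 promoter-driven luciferase light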
A1 inh: caspase 3/7 activation in MEF A1-2A-BIM cells, primary screen, A1 inhibitor project, cell-based, luminescence, HTS; Caspase-Glo 3/7 luminescence, 3 h; percent of clofoctol response, vehicle zero; caspase activation, % (concentration not given with the values); 330,000 tested, 0.066% active; AID 2462, 2010;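 active means over half of replicate activation scores above 10%, or exactly half above 10 with the replicate mean above 10; inconclusive means replicate mean below 10 yet half the replicates above 10; inactive means over half of replicates below 10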
Large screens that a line does not name were inactive. Shown are actives, neighbours in structure and some others; about 2.3% of the full set was active somewhere.

COc1ccc(/C=C/C(=O)c2ccc([N+](=O)[O-])o2)cc1	Beta apoptosis 127 (no result: KLF5 inhibitor)
Cc1cc(OCCN2CCN(S(=O)(=O)c3ccccc3F)CC2)ccc1C(C)C	none (no result: HIF act, T cruzi repl, KLF5 inhibitor)
FC(F)(F)c1ccc(N2CCN(c3ncnc4c3nnn4Cc3ccccc3Cl)CC2)cc1	none
CC(NC(=O)Cn1cc([N+](=O)[O-])cn1)c1ccc(C(C)(C)C)cc1 (centres undefined)	none (no result: KLF5 inhibitor)
Cc1ccc(CC(=O)NNC(=O)c2ccncc2)cc1C	none (no result: Beta apoptosis, KLF5 inhibitor)
CCc1cc(=O)oc2cc(C)cc(OCC(=O)N3CCC(C(=O)NC(C)C)(c4ccccc4)CC3)c12	none (no result: Beta apoptosis)
CC(CC(=O)N1CCN(c2cccc(Cl)c2)CC1)S(=O)(=O)c1ccc2c(c1)NC(=O)CO2 (centres undefined)	Beta apoptosis 80, A1 inh inconclusive
COC(=O)Nc1sc2c(c1C(N)=O)CCC(C)C2 (centres undefined)	none
Clc1ccccc1OCCCCn1ccnc1	T cruzi repl 63
Cc1ccccc1N1CCN(Cc2c[nH]c3ccccc23)CC1	Beta apoptosis 111.2, T cruzi repl 60.2 (no result: HIF act)
CCc1sc(C(=O)NC2CCN(C)CC2)cc1Br	T cruzi repl 61.6
Cc1cccc(/C=N/Nc2cc(N3CCOCC3)nc(N3CCOCC3)n2)c1	T cruzi repl 69.1
CC#CC[N+](C)(C)CCCCCCCCCCCC	Beta apoptosis 104, T cruzi repl 73
CCc1c(C)sc2nc(C(C)C)nc(SCC(=O)N3CCc4ccccc4C3)c12	Beta apoptosis 105
Cc1cc2ccccc2n1CCNC(=O)C(C)C	none
COc1ccc(C(CNc2ccc(S(=O)(=O)N3CCCC3)cc2[N+](=O)[O-])N2CCCC2)cc1 (centres undefined)	T cruzi repl 59 (no result: Beta apoptosis)
CCC(C)(C)c1ccc(OCCCC[n+]2cccc(C)c2)c(C(C)(C)CC)c1	T cruzi repl 60 (no result: Beta apoptosis, A1 inh)
O=[N+]([O-])c1ccc(N/N=C/c2ccc[nH]2)cc1	none (no result: HIF act, T cruzi repl)
CCOC(=O)C1CCN(Cc2ccc(O)c3ncccc23)CC1	Beta apoptosis 84.9, T cruzi repl 55.4
CN1CCN(CC(O)c2ccccc2)CC1 (centres undefined)	T cruzi repl 55
O=C(NCc1cccnc1)/C(=C\c1ccc(-c2ccc(Cl)c(Cl)c2)o1)S(=O)(=O)c1ccccc1	Beta apoptosis 105
CCN(CC)C(=O)c1[nH]cnc1C(=O)Nc1ccc(C)cc1	none (no result: HIF act, T cruzi repl, KLF5 inhibitor)
Cc1c(NC(=O)CN2C(=O)c3ccc([N+](=O)[O-])cc3C2=O)c(=O)n(-c2ccccc2)n1C	none
Cc1ccc(NC2CCCN(C(=O)C3CCCC3)C2)cc1C (centres undefined)	none
Cc1ccccc1OCCCCn1cnc2ccccc21	Beta apoptosis 103
CC1CCCN(CC(=O)Nc2cc(S(=O)(=O)N3CCOCC3)ccc2N2CCCC2)C1 (centres undefined)	none (no result: HIF act, T cruzi repl, KLF5 inhibitor)
COc1cc2nc(Nc3ccc(F)cc3)nc(N)c2cc1OC	none
N/C(=N\OC(=O)c1ccc(=O)n(Cc2ccccc2)c1)c1ccccn1	none
O=C(CN(Cc1ccco1)Cc1ccco1)Nc1cc(S(=O)(=O)N2CCCCC2)ccc1Cl	Beta apoptosis 101 (no result: HIF act, T cruzi repl, KLF5 inhibitor)
O=C(Nc1ccc(Cl)c([N+](=O)[O-])c1)C(Sc1ccccc1)c1ccccc1 (centres undefined)	T cruzi repl 64.3
Cc1ccc(C(=O)NCC(=O)Nc2ccc(Cl)cc2)s1	none (no result: HIF act, T cruzi repl, KLF5 inhibitor)
Cc1nc(NCc2ccco2)c2oc3ccccc3c2n1	none
O=c1[nH]c2ccccc2cc1CN(Cc1cccnc1)S(=O)(=O)c1ccc(Cl)cc1	none
Cc1cccc(OCCNC(=O)CCc2ccccc2)c1	none (no result: KLF5 inhibitor)
CC(C)c1cccc(C(C)C)c1OC(=O)[C@H]1OC(c2ccc(Br)cc2)=C[C@@H]1c1ccc(Br)cc1	none (no result: HIF act, T cruzi repl, KLF5 inhibitor)
O=C(CSc1cccc[n+]1[O-])CSc1cccc[n+]1[O-]	T cruzi repl 67 (no result: Beta apoptosis)
Clc1cccc(C[n+]2cc(-c3ccccc3)n3c2CCC3)c1	T cruzi repl 63.5
Fc1cccc(CCN2CCNC[C@@H]2CC2CCCCC2)c1	none (no result: HIF act, T cruzi repl, KLF5 inhibitor)
